Screens deposited in PubChem by The Scripps Research Institute Molecular Screening Center.
An excerpt weighted towards active compounds, which were near 2% of everything screened.
mABHD4 FP: inhibits mouse alpha/beta hydrolase domain 4. Q8VD66. purified mABHD4, FP-Rh probe fluorescence polarization. inhibition, % at 8.92 µM. hit rate 0.54% among 370,000. AID 720543;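 active = inhibition exceeding the mean over every tested compound plus 3 SD, cut at about 30% in these data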;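 also: 0% = plate median of compound wells and 100% = S159A mutant with DMSO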
Target sequence (Q8VD66 whole entry, looked up, the tested form may be a part): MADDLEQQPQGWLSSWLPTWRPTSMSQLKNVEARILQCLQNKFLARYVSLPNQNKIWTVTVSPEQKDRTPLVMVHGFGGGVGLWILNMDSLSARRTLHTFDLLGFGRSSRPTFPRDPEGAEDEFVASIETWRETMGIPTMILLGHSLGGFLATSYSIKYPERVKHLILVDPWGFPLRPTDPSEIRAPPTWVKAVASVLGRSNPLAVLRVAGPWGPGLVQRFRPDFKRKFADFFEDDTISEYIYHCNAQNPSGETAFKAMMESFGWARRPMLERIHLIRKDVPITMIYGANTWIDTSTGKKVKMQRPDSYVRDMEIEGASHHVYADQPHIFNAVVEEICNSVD
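Test system: mABHD4 protein; Read-out basis: % inhibition; Incubation: 45 min + 60 min at 25 °C; Repeats: single replicate; Technique: fluorescence polarization with parallel and perpendicular emission, 525/598 nm; Compound: 8.92 µM, single dose; Benchmarks: full inhibition S159A mutant plus DMSO, zero as sample-well median.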
SIAE primary: human SIAE inhibition, primary screen; Q9HAT2; SIAE FP-Rh probe binding, fluorescence polarization; inhibition, % at 9.66 µM; hit rate 0.69% among 370,000; AID 1053197;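 active = inhibition above a cutoff: mean of compounds within the control limits plus 3 SD of those, cut at about 17% in these data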;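 also: 0% = plate median of compound wells and 100% = probe without SIAE protein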
TDP2 absorb: TDP2 (human) inhibition, absorbance primary screen; recombinant TDP2, T5PNP hydrolysis, p-nitrophenol absorbance 415 nm; inhibition, % at 12.8 µM; AID 720702; O95551; hit rate 0.34% among 370,000;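 active = inhibition above the mean of all tested compounds plus 3 SD, set per campaign, cut at about 25% in these data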;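 also: 0% = DMSO with enzyme and 100% = buffer with substrate but no TDP2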
Target sequence (O95551 whole entry, looked up): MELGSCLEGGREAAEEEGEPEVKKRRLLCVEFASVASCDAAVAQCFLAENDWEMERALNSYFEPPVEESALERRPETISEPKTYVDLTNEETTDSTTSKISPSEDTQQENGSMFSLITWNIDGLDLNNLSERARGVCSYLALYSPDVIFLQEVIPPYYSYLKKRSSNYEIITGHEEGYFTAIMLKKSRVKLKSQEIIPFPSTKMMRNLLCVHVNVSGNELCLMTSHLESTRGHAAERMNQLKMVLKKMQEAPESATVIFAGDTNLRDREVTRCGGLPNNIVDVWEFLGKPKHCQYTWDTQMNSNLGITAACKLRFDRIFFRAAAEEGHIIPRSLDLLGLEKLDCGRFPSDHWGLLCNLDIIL
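System: recombinant human TDP2 / Amount: 120 nM TDP2 per well / Also added: 5 mM T5PNP chromogenic substrate / Doses: 12.8 µM single point, 1% DMSO / Incubation: 2 h at 37 °C / Detection: p-Nitrophenol epi absorbance / Evaluation: % inhibition relative to enzyme-containing and enzyme-free wells / Repeats: singlicate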
PAD4 inh: blocks human protein arginine deiminase 4 | Q9UM07 | inhibition, % at 6.36 µM | AID 485272 | hit rate 0.41% among 330,000 | recombinant PAD4, RCA probe fluorescence polarization;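 active = percent inhibition above a cutoff equal to the mean of all tested compounds plus 3 SD, cut at about 15% in these data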;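 also: 0% = PAD4 with RCA probe and DMSO and 100% = probe without PAD4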
TCR CD3 inh: blocks the human TCR-CD3 interaction; TAMRA-labeled TCR probe fluorescence, biochemical; inhibition, % at 9.4 µM; hit rate 0.37% among 360,000; AID 651800; in the data active = inhibition above about 19%;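 also: recombinant mutant TCR 2C K166C tagged with TAMRA read by polarization; 0% = receptor in buffer alone and 100% = receptor with positive control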
HTRA1 inhibitor: blocks human HTRA1 serine peptidase | Q92743 | recombinant HTRA1, FP-rhodamine activity-based probe, fluorescence polarization | inhibition, % at 5.96 µM | hit rate 0.5% among 340,000 | AID 504803; in the data active = inhibition above about 36%;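 also: 0% = enzyme with DMSO and 100% = wells lacking enzyme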
TDP2 inh conf: confirmation of human TDP2 inhibitors; recombinant human TDP2, absorbance read-out; shares compounds with TDP2 absorb; hit rate 22% among 1,100; inhibition, % at 12.8 µM; in the data active = inhibition above about 25%;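 also: 0% = vehicle with enzyme and 100% = no enzyme buffer only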
SIAE confirm: human SIAE inhibition, confirmation; shares compounds with SIAE primary; hit rate 13% among 2,300; SIAE FP-Rh activity-based probe, fluorescence polarization; inhibition, % at 9.66 µM;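 active = mean inhibition of the replicates above the hit cutoff set in the primary screen, cut at about 17% in these data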;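 also: 0% = SIAE with DMSO and probe and 100% = probe without SIAE; inhibitors lower polarization as more probe stays unbound to SIAE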
* = called active by the depositor; / = no result shown.

SMILES | mABHD4 FP | SIAE primary | TDP2 absorb | PAD4 inh | TCR CD3 inh | HTRA1 inhibitor | TDP2 inh conf | others
CCN(CC(=O)c1c(N)n(C)c(=O)n(C)c1=O)c1cccc2ccccc12 | 13 | 20* | 38* | -3 | -5 | 10 | 6 | SIAE confirm=7
COc1ccc(CNC(=O)CCCNC(=O)c2ccc(Cl)cc2)cc1OC | -3 | -1 | 33* | 3 | -6 | 5 | 0
CCOC(=O)c1ccccc1NC(=O)CSC(C)C(=O)Nc1cc(C)on1 (centres undefined) | 4 | 2 | 8 | 0 | 5 | 3 | /
O=C(Nc1cccnc1Cl)c1cccc(S(=O)(=O)N2CCOCC2)c1 | 2 | -5 | 4 | / | 2 | 2 | /
NC(=O)C1CCN(C2=C(NS(=O)(=O)c3ccc(Br)cc3)C(=O)c3ccccc3C2=O)CC1 | 6 | 6 | 38* | -14 | -1 | 7 | 9
CCCc1nnc(NC(=O)CCC(=O)N2CCCCC2)s1 | 1 | -1 | 26* | -1 | 4 | 1 | -6
CCn1c(SCC(=O)NN=Cc2ccc(C(=O)O)cc2)nc2ccccc21 | -7 | 1 | -1 | / | / | / | /
COC(=O)C1=C(C(C)=O)C(c2ccc(C(=O)OC)cc2)n2nnnc2N1 (centres undefined) | 13 | 23* | 34* | 0 | -3 | -5 | 4 | SIAE confirm=-3
S=c1[nH]nc(-c2ccc3ncccc3c2)n1-c1ccc2c(c1)OCCO2 | 6 | 14 | -7 | 5 | 0 | 0 | /
O=C(NCC1CCCO1)c1cccnc1NCc1ccc(F)cc1 (centres undefined) | 1 | -2 | 1 | 0 | 5 | -1 | /
O=C(O)COc1ccc(Br)cc1C(c1c(C(=O)O)[nH]c2ccccc12)c1c(C(=O)O)[nH]c2ccccc12 | / | / | / | 3 | / | 1 | /
CCCCCCCCNS(=O)(=O)CC1NCc2cc(F)ccc21 (centres undefined) | -18 | 0 | 5 | / | / | / | /
O=c1[nH]c(Nc2ccccn2)cc2ccccc12 | 9 | 3 | 49* | 8 | -1 | 4 | 27*
CCNC(=S)NNC(=O)c1ccc(OC)cc1 | -4 | 17* | 65* | -8 | 2 | 3 | 3 | SIAE confirm=7
O=C(N/N=C/c1ccc(Cl)cc1Cl)c1cccc(N2CCCC2=O)c1 | -4 | -8 | -17 | 0 | 2 | -1 | /
CC(=O)Nc1ccc2ccccc2c1 | / | / | / | 1 | / | 8 | /
Cc1cc(Cl)c(OCCOCCN2CCN(C)CC2)c(Br)c1 | 18 | 9 | 34* | 1 | -2 | -1 | 9
CCCc1nc2ccc(Cl)cn2c1Cc1cccc(Cl)c1 | -11 | 4 | -1 | / | -6 | / | /
Cc1ccc(S(=O)(=O)NC[C@H]2O[C@@H](n3ccc(N)nc3=O)[C@H](O)[C@@H]2O)s1 | 3 | 4 | 13 | / | -3 | -3 | /
CCN(CC)C(=O)CSc1nnc([C@@H](NC(=O)OC(C)(C)C)C(C)C)o1 | -2 | -2 | -2 | 0 | 1 | -6 | /
CC(=O)Nc1cc(-c2cccnc2)cn2c(-c3ccc(F)cc3)cnc12 | -1 | -7 | -13 | / | 2 | / | /
O=C1CCC[C@H]2C[C@H](NCc3cccc(I)c3)CC[C@]23CCCN13 | 0 | -1 | -11 | / | / | / | /
CN1CCC(C)(C(=O)Nc2cccc(Oc3ccccc3)c2)C1 (centres undefined) | -4 | -3 | 81* | / | 7 | / | 3
Cc1cc(F)ccc1NC(=O)Cn1c(C)csc1=O | 2 | 6 | 3 | -2 | 3 | 8 | /
COc1cc2cncc(Cc3ccccc3)c2cc1O | 1 | 0 | -2 | / | 8 | 5 | /
SMILES | mABHD4 FP | SIAE primary | TDP2 absorb | PAD4 inh | TCR CD3 inh | HTRA1 inhibitor | TDP2 inh conf | others
CN(C)c1ccc(C=c2c3ccccc3n3c2cc(-c2ccccc2)[n+]3C)cc1 | -178 | -110 | 30* | / | -32 | -32 | 10
c1ccc(N2CCN(Cc3ccnc4ccccc34)CC2)cc1 | 4 | 13 | -4 | -3 | 1 | 14 | /
CC(=O)Nc1nc2cc([N+](=O)[O-])ccc2s1 | 3 | 7 | 35* | 0 | 1 | 2 | 4
Nc1ccc(C(=O)N(CCO)CCO)cc1 | 0 | 6 | -7 | -3 | 5 | 4 | /
O=C(/C=C/c1cccc([N+](=O)[O-])c1)NCCN1C(=O)S/C(=C\c2cccnc2)C1=O | 2 | 4 | 25* | -1 | 0 | -3 | -3
CC(C)NC(=O)C(=O)Nc1cc2c3c(c1)C(C)C(=O)N3CCC2 (centres undefined) | 5 | 0 | 34* | 1 | 8 | 2 | -4
O=C(O)c1cccc(NC2=C(N3CCOCC3)C(=O)c3ccccc3C2=O)c1 | 5 | -3 | 37* | 10 | -3 | 2 | 51*
O=C(Nc1ccc(F)cc1)OCc1cn(Cc2ccc(F)c(F)c2)nn1 | -6 | -5 | 5 | / | / | / | /
CN(C)C(=O)c1cccc(-c2cnc3c(NC=O)cc(-c4ccccc4Cl)cn23)c1 | -1 | -8 | -10 | / | -5 | / | /
Cc1ccc(CN2CCC(N3CC(C)OC(C)C3)CC2)cc1 (centres undefined) | 17 | -1 | 25* | / | 1 | 6 | 4
O=C1CC(c2ccco2)CC(O)=C1C=Nc1ccccc1-c1ccccc1 (centres undefined) | 0 | 27* | -4 | 3 | -2 | -7 | / | SIAE confirm=0
COCCCNC(=O)C[C@H]1C[C@@]2(C(=O)OC)C(=C[C@H](C(C)C)O[C@@H]2C2CC2)N(CCc2ccc(OC)c(OC)c2)C1=O | -3 | 5 | -5 | / | / | / | /
Cc1ccc(CN(C)C(=O)CN2C(=O)NC(c3ccccc3)(c3ccccc3)C2=O)c(C)c1 | -10 | -6 | -12 | -1 | -1 | -55 | /
CCOc1cc(/C=N/Nc2ccc(C(=O)O)cc2)ccc1OC(=O)c1ccccc1C | 0 | 26* | 14 | 3 | 1 | 1 | / | SIAE confirm=31*
CC(C)N(C(=O)[C@H]1CC(CC(=O)NCCC2=CCCCC2)C(=O)N2CCc3c([nH]c4ccccc34)[C@]12C)C(C)C (some centres undefined) | -4 | 3 | -6 | -12 | -4 | 2 | /
Cc1[nH]n(-c2ccccc2)c(=O)c1C(c1ccc(O)c([N+](=O)[O-])c1)c1c(C)[nH]n(-c2ccccc2)c1=O | 6 | -4 | 89* | 57* | -4 | 8 | 9
O=C(CSc1ccc(Cl)cc1)NC1=NN(c2ccccc2)C(=O)C1 | 21 | 25* | 25* | 15* | 0 | 5 | -1 | SIAE confirm=-3
O=C(NCc1cccnc1)O[C@H]1CC[C@@]23CCCN2C(=O)CCC[C@H]3C1 | 0 | -1 | -3 | / | / | / | /
